According to ChEMBL document CHEMBL1131138, “A novel class of orally active non-peptide bradykinin B2 receptor antagonists. 3. Discovering bioisosteres of the imidazo[1,2-a] pyridine moiety” (J Med Chem, 1998):

Legend:
Cavia porcellus [1] = experiment: Inhibition of Bradykinin induced Bronchoconstriction in anaesthetized guinea pig at 0.32mg/kg, po; format: functional
Method in brief: (§1)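 Male Hartley guinea pigs (470–750 g), fasted overnight, anesthetized with ip pentobarbital (30 mg/kg) and ventilated at 10 mL/kg, 60 breaths/min. Given alcuronium (0.5 mg/kg iv) and propranolol (10 mg/kg sc). BK 5 μg/kg iv, with bronchoconstriction read as peak pulmonary insufflation pressure (modified Konzett–Rössler).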

Cavia porcellus [2] = experiment: In vivo inhibition of Bradykinin induced Bronchoconstriction in anaesthetized guinea pig following 1 mg/kg p.o.; format: functional; conditions: route oral; method in brief: as §1
B2 bradykinin receptor [3] = molecular target: T1, B2 bradykinin receptor (Cavia porcellus, UniProt O70526); experiment: Concentration required to inhibit specific binding of [ 3H]BK (0.06 nM) to Bradykinin receptor B2 in guinea pig ileum membrane preparations by 50%.; format: cell membranes
T1 sequence (O70526 whole entry): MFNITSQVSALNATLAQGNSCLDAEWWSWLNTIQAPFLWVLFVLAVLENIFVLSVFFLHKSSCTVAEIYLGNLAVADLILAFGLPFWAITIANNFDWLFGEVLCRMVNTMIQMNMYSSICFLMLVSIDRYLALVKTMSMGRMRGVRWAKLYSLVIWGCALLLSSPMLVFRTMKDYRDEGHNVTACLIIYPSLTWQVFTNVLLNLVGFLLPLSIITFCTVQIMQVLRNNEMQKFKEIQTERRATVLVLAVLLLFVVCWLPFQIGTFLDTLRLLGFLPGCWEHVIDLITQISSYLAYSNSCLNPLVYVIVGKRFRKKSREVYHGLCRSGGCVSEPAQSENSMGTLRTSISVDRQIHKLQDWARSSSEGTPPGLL
Method in brief: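 Ileal membranes from male Hartley guinea pigs (0.2 mg protein/mL) in TES buffer pH 6.8 with phenanthroline, bacitracin, DTT, captopril and BSA. Incubated with 0.06 nM [3H]BK plus compound for 60 min at room temperature, then filtered through GF/B and counted by scintillation.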

B2 bradykinin receptor [4] = molecular target: T2, B2 bradykinin receptor (Homo sapiens, UniProt P30411); experiment: Concentration required to inhibit specific binding of [3H]BK (1.2 nM) to A-431 cells (human epidermoid carcinoma) which express Bradykinin receptor B2 by 50%.; format: cell-based
T2 sequence (P30411 whole entry): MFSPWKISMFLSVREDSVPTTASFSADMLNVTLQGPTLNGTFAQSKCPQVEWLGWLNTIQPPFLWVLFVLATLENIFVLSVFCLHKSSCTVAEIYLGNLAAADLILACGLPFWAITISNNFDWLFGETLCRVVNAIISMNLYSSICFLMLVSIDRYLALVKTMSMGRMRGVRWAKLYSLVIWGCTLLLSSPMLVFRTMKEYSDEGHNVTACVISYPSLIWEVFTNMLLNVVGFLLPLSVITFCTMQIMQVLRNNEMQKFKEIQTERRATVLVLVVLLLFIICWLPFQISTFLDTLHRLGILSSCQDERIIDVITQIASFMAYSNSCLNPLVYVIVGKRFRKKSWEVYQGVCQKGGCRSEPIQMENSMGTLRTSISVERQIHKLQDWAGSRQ

B2 bradykinin receptor [5] = molecular target: T2, B2 bradykinin receptor; experiment: Inhibition specific binding of [3H]BK (1.0 nM) to human Bradykinin receptor B2 which was expressed in CHO (Chinese hamster ovary) cells by 50%.; format: cell-based
Method in brief: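 CHO (dhfr−) cells stably expressing human B2 receptor, seeded at 3.0 × 10^4 cells/well and cultured 1 day. Whole cells incubated with 1.0 nM [3H]BK plus compound for 2 h at 4 °C in HEPES/N-methyl-D-glucamine buffer pH 7.2 with bacitracin, enalaprilat and BSA. Washed, solubilized in SDS/NaOH and counted. Nonspecific binding with 1 μM BK; DMSO below 3%; three experiments.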

Cavia porcellus [6] = experiment: Compound tested in vivo for inhibition of Bradykinin induced Bronchoconstriction in anaesthetized guinea pig at 1 mg/kg, po; format: functional; method in brief: as §1

Row | Compound | IC50 (B2 bradykinin receptor [3]) [nM] | IC50 (B2 bradykinin receptor [4]) [nM] | IC50 (B2 bradykinin receptor [5]) [nM] | inhibition in vivo at 0.32 mg/kg (Cavia porcellus [1]) [%] | inhibition in vivo at 1 mg/kg (Cavia porcellus [2]) [%] | inhibition in vivo at 1 mg/kg (Cavia porcellus [6]) [%]
1 | CCc1nc2c(OCc3c(Cl)ccc(N(C)C(=O)CNC(=O)/C=C/c4ccc(C(=O)NC)cc4)c3Cl)cccc2n1C | 8.7 |  | 22 |  |  | 31.7
2 | CNC(=O)c1ccc(/C=C/C(=O)NCC(=O)N(C)c2ccc(Cl)c(COc3ccc4ccc(C)nc4c3)c2Cl)cc1 | > 10000 | > 10000 |  |  |  | 
3 | CC(=O)Nc1ccc(/C=C/C(=O)NCC(=O)N(C)c2ccc(Cl)c(COc3cccc4ncc(C)nc34)c2Cl)cc1 | 2.4 |  | 2.5 |  |  | 28.6
4 | CNC(=O)c1ccc(/C=C/C(=O)NCC(=O)N(C)c2ccc(Cl)c(COc3cccnc3-n3c(C)ccc3C)c2Cl)cc1 | 350 | 3500 | 2000 |  |  | 
5 | CNC(=O)c1ccc(/C=C/C(=O)NCC(=O)N(C)c2ccc(Cl)c(COc3cccc4c3nc(C)n4C)c2Cl)cc1 | 9.1 | 43 | 67 |  |  | 
6 | CNC(=O)c1ccc(/C=C/C(=O)NCC(=O)N(C)c2ccc(Cl)c(COc3cccc4nc(C)cnc34)c2Cl)cc1 | 170 | 4300 | 2900 |  |  | 
7 | CNC(=O)c1ccc(/C=C/C(=O)NCC(=O)N(C)c2ccc(Cl)c(COCc3cccc(C)n3)c2Cl)cc1 | > 10000 | > 10000 | > 10000 |  |  | 
8 | CNC(=O)c1ccc(/C=C/C(=O)NCC(=O)N(C)c2ccc(Cl)c(COc3cccc4oc(C)nc34)c2Cl)cc1 | 380 | 860 | 1100 |  |  | 
9 | CNC(=O)c1ccc(/C=C/C(=O)NCC(=O)N(C)c2ccc(Cl)c(COc3cccc4cnc(C)nc34)c2Cl)cc1 | 110 | 59 | 56 |  |  | 

Stronger by IC50 (B2 bradykinin receptor [3]), values ahead:

Row | IC50 (B2 bradykinin receptor [3]) [nM] | IC50 (B2 bradykinin receptor [4]) [nM] | IC50 (B2 bradykinin receptor [5]) [nM] | Compound | inhibition in vivo at 0.32 mg/kg (Cavia porcellus [1]) [%] | inhibition in vivo at 1 mg/kg (Cavia porcellus [2]) [%] | inhibition in vivo at 1 mg/kg (Cavia porcellus [6]) [%]
10 | 0.51 | 1.3 | 1.1 | CNC(=O)c1ccc(/C=C/C(=O)NCC(=O)N(C)c2ccc(Cl)c(COc3cccc4ccc(C)nc34)c2Cl)cc1 | 67.4 | 81.9 | 
11 | 1 | 3.1 | 5.2 | CNC(=O)c1ccc(/C=C/C(=O)NCC(=O)N(C)c2ccc(Cl)c(COc3cccc4ncc(C)nc34)c2Cl)cc1 |  |  | 
12 | 1.1 | 14 |  | Cc1ccc2cccc(OCc3c(Cl)ccc(N(C)C(=O)CNC(=O)/C=C/c4cccc(C(=O)N(C)C)c4)c3Cl)c2n1 |  |  | 
13 | 1.6 |  | 7.2 | CNC(=O)c1ccc(/C=C/C(=O)NCC(=O)N(C)c2ccc(C)c(COc3cccc4c3nc(OC)n4C)c2C)cc1 |  |  | 59.7
14 | 0.83 |  | 2.2 | CNC(=O)c1ccc(/C=C/C(=O)NCC(=O)N(C)c2ccc(Cl)c(COc3cccc4c3nc(OC)n4C)c2Cl)cc1 |  |  | 21.7
